In brackets after ≈: the same amount, converted by molar mass. Activity calls are given as the source filed them. No cut-off for these calls is given here.
What was measured:
Vero 76 = experiment: Cytotoxicity against African green monkey Vero 76 assessed as reduction in cell viability measured after 72 hrs; format: cell-based; conditions: chlorocebus sabaeus, vero 76, 72 h
Procedure, shortened: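 Uninfected Vero 76 cells were exposed to compound, and viability was assessed 72 h post-treatment.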

[1] = test system: Venezuelan equine encephalitis virus; experiment: Antiviral activity against Venezuelan equine encephalitis virus infected in African green monkey Vero 76 cells assessed as virus induced cytopathic effect measured after 48 hrs; format: functional, organism-based; conditions: Vero 76, 48 h
[2] = test system: Eastern equine encephalitis virus; experiment: Antiviral activity against eastern equine encephalitis virus infected in African green monkey Vero 76 cells assessed as virus induced cytopathic effect measured after 48 hrs; format: functional, organism-based; conditions: Vero 76, 48 h
[3] = test system: Venezuelan equine encephalitis virus; experiment: Antiviral activity against Venezuelan equine encephalitis virus infected in African green monkey Vero 76 cells assessed as reduction on virus yield at 5 uM after 18 hrs of post infection; format: functional
[4] = test system: Eastern equine encephalitis virus; experiment: Antiviral activity against eastern equine encephalitis virus infected in African green monkey Vero 76 cells assessed as reduction on virus yield at 5 uM after 18 hrs of post infection; format: functional
[5] = test system: Venezuelan equine encephalitis virus; experiment: Antiviral activity against Venezuelan equine encephalitis virus co-culture with brain Primary neuron cells HNC001 as reduction on virus titre at 5 uM in Vero 76 cells measured after 18 hrs by TCID50-MTT assay; format: functional, organism-based
[6] = test system: Eastern equine encephalitis virus; experiment: Antiviral activity against Eastern equine encephalitis virus co-culture with brain Primary neuron cells HNC001 as reduction on virus titre at 5 uM in Vero 76 cells measured after 18 hrs by TCID50-MTT assay; format: functional, organism-based
[7] = Aqueous solubility of compound at pH 7.4 measured after 1460 min by HPLC analysis; format: physicochemical; conditions: buffer
Procedure, shortened: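 Kinetic solubility was measured in aqueous PBS buffer at pH 7.4.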

[8] = Metabolic stability in CD-1 mouse liver microsomes assessed as half life measured at 60 mins in presence of NADPH by LC-MS/MS analysis; format: ADME, Microsome; conditions: 1 h
Procedure, shortened: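 Half-life was determined from stability in CD-1 mouse liver microsomes.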

[9] = test system: Venezuelan equine encephalitis virus; experiment: Antiviral activity against Venezuelan equine encephalitis virus co-culture with brain Primary neuron cells HNC001 as reduction on virus titre at 1 uM in Vero 76 cells measured after 18 hrs by TCID50-MTT assay; format: functional, organism-based
[10] = test system: Eastern equine encephalitis virus; experiment: Antiviral activity against Eastern equine encephalitis virus co-culture with brain Primary neuron cells HNC001 as reduction on virus titre at 1 uM in Vero 76 cells measured after 18 hrs by TCID50-MTT assay; format: functional, organism-based

COc1ccc(N2C(=O)c3cc(C#N)cc(Br)c3N=C3C2N(C)CCN3C)cc1F (configuration not stated)
CC50 (Vero 76): > 30 µM | EC50 [1]: 4100 nM | EC50 [2]: 3200 nM

COc1ccc(N2C(=O)c3cc([N+](=O)[O-])ccc3N=C3C2N(Cc2ccccc2)CCN3C)cc1 (configuration not stated)
CC50 (Vero 76): > 30 µM | EC50 [1]: 3000 nM | EC50 [2]: 3200 nM

COc1ccc(N2C(=O)c3cc(C#N)ccc3N=C3C2N(C)CCN3C)cc1 (configuration not stated)
CC50 (Vero 76): > 30 µM | EC50 [1]: 4200 nM | EC50 [2]: 2500 nM

COc1ccc(N2C(=O)c3cc(C#N)cc(N4CCOCC4)c3N=C3C2N(C)CCN3C)cc1F (configuration not stated)
CC50 (Vero 76): > 30 µM | EC50 [1]: 2500 nM | EC50 [2]: 1900 nM | Activity [3]: 2.5 | Activity [4]: 4

COc1ccc(N2C(=O)c3cc([N+](=O)[O-])ccc3N=C3C2N(C)CCN3C)cc1 (configuration not stated)
CC50 (Vero 76): > 30 µM | EC50 [2]: 33 nM | Activity [5]: Active | Activity [6]: Active | solubility kinetic at 24.33 h [7]: 0.7 µM (≈ 0.277 µg/mL) | t1/2 [8]: 10 min | Activity [3]: 5.5 | Activity [4]: 7.9

COc1ccc(N2C(=O)c3cc([N+](=O)[O-])ccc3N=C3[C@@H]2N(C)[C@@H]2CCCC[C@H]2N3C)cc1
CC50 (Vero 76): > 30 µM | EC50 [1]: 4700 nM | EC50 [2]: 4500 nM

CN1CCN(C)C2C1=Nc1cc([N+](=O)[O-])ccc1C(=O)N2c1ccccc1 (configuration not stated)
CC50 (Vero 76): > 30 µM | EC50 [1]: > 30000 nM | EC50 [2]: > 30000 nM

CN1CCN(C)C2C1=Nc1ccc(C#N)cc1C(=O)N2c1ccccc1 (configuration not stated)
CC50 (Vero 76): > 30 µM | EC50 [1]: 7000 nM | EC50 [2]: 4400 nM

COc1ccc(N2C(=O)c3cc(C#N)cc(-c4ccc(C)nc4)c3N=C3[C@H]2N(C)CCN3C)cc1F
EC50 [1]: 500 nM | EC50 [2]: 300 nM | Activity [5]: Active | Activity [6]: Active | Activity [9]: inactive | Activity [10]: inactive | Activity [3]: 6.1 | Activity [4]: 5.2

COc1ccc(N2C(=O)c3cc(C#N)cc(-c4ccc(C)nc4)c3N=C3C2N(C)CCN3C)cc1F (racemic)
CC50 (Vero 76): 23.3 µM | EC50 [1]: 240 nM | EC50 [2]: 160 nM | Activity [5]: Active | Activity [6]: Active | Activity [9]: inactive | Activity [10]: inactive | solubility kinetic at 24.33 h [7]: 2 µM (≈ 0.969 µg/mL) | t1/2 [8]: 45 min | Activity [3]: 5.2 | Activity [4]: 6.9

CN1CCN(C)C2C1=Nc1ccc([N+](=O)[O-])cc1C(=O)N2c1ccccc1 (configuration not stated)
CC50 (Vero 76): > 30 µM | EC50 [1]: 120 nM | Activity [3]: 2.6 | Activity [4]: 5.7

COc1ccc(N2C(=O)c3cc(C#N)cc(-c4ccc(C)nc4)c3N=C3[C@@H]2N(C)CCN3C)cc1F
CC50 (Vero 76): > 30 µM | EC50 [1]: 330 nM | EC50 [2]: 260 nM | Activity [5]: Active | Activity [6]: Active | Activity [9]: inactive | Activity [10]: inactive | Activity [3]: 2.7 | Activity [4]: 5.9

COc1ccc(N2C(=O)c3cc([N+](=O)[O-])ccc3N=C3[C@H]2N(C)[C@H]2CCCC[C@@H]2N3C)cc1
EC50 [1]: 5600 nM | EC50 [2]: 3800 nM

CN1CCN(C)C2C1=Nc1ccc(F)cc1C(=O)N2c1ccccc1 (configuration not stated)
CC50 (Vero 76): > 30 µM | EC50 [1]: > 30000 nM | EC50 [2]: > 30000 nM

COc1ccc(N2C(=O)c3cc([N+](=O)[O-])ccc3N=C3C2N(Cc2ccccc2)CCN3Cc2ccccc2)cc1 (configuration not stated)
CC50 (Vero 76): > 30 µM | EC50 [1]: 19800 nM | EC50 [2]: 13800 nM

COc1cccc(N2C(=O)c3cc([N+](=O)[O-])ccc3N=C3C2N(C)CCN3C)c1 (configuration not stated)
CC50 (Vero 76): > 30 µM | EC50 [1]: 530 nM | EC50 [2]: 500 nM | Activity [3]: 2.4 | Activity [4]: 5.7

COc1ccc(N2C(=O)c3cc([N+](=O)[O-])ccc3N=C3C2N(C2CCCCC2)CCN3C)cc1 (configuration not stated)
CC50 (Vero 76): > 30 µM | EC50 [1]: 7000 nM | EC50 [2]: 6200 nM

CN1CCN(C)C2C1=Nc1ccc([N+](=O)[O-])cc1C(=O)N2c1ccc(F)cc1 (configuration not stated)
CC50 (Vero 76): > 30 µM | EC50 [1]: 150 nM | EC50 [2]: 110 nM | Activity [3]: 2.9 | Activity [4]: 6.1

COc1ccc(N2C(=O)c3cc([N+](=O)[O-])ccc3N=C3C2N(C)CCN3C)cc1F (configuration not stated)
CC50 (Vero 76): > 30 µM | EC50 [1]: 48 nM | Activity [5]: Active | Activity [6]: Active | solubility kinetic at 24.33 h [7]: 0.5 µM (≈ 0.207 µg/mL) | t1/2 [8]: 10 min | Activity [3]: 3.7 | Activity [4]: 7.7

Reference: ChEMBL document CHEMBL5036385, “Piperazinobenzodiazepinones: New Encephalitic Alphavirus Inhibitors via Ring Expansion of 2-Dichloromethylquinazolinones” (ACS Med Chem Lett, 2022)
